This passage reports IC50 and selectivity ratio results from ChEMBL document CHEMBL3758142, “Synthesis and antimalarial activity of quinones and structurally-related oxirane derivatives” (Eur J Med Chem, 2016).

For one data set, the system named is Plasmodium falciparum. Put plainly: Antimalarial activity against chloroquine-sensitive NF54 isolated Plasmodium falciparum 3D7 infected in erythrocytes assessed as inhibition of parasitic growth after 48 hrs by optical microscopy. The note with it: 3D7, 48 h. The format is functional, organism-based. In outline: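 P. falciparum 3D7 in erythrocytes at 1% initial parasitemia, 2% hematocrit. Samples dissolved in DMSO at 10 mg/mL stock, diluted in complete medium to seven test concentrations. Each dilution tested in triplicate; 48 h at 37 °C. Growth inhibition read by optical microscopy of well contents.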

The subject of the next data set is MRC5. Put plainly: Cytotoxicity against human MRC5 cells assessed as cell growth inhibition after 48 hrs by alamar blue assay. The format is cell-based. The settings on record: MRC5, 48 h. In outline: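 Human MRC-5 fibroblasts kept in DMEM with 10% FBS, 2 mM glutamine, streptomycin and penicillin at 37 °C, 5% CO2. Seeded at 2.5 × 10⁴ cells/well, 24 h, then DMSO-dissolved compounds diluted in medium were added; control wells held 0.1% DMSO final. Exposure 48 h; Alamar Blue added for the last 3 h; fluorescence read at 530–560 nm excitation.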
For orientation: Resazurin is reduced to fluorescent resorufin, in cell work by metabolically active cells.

Data set [1] is described as follows: Selectivity index, ratio of IC50 for MRC5 cells to IC50 for chloroquine-sensitive NF54 isolated Plasmodium falciparum 3D7. The format is toxicity, cell-based. The note with it: human; read-out: Ratio IC50.

pIC50: −log10 of the molar value. Some results are limits rather than exact numbers.

As a reminder, the pIC50 is the IC50 on a negative log10 scale, so that one unit is a factor of ten.

On to `C=CCOC1=CC(=O)c2ccccc2C1=O`, for which the pIC50 in the data set on Plasmodium falciparum was 5.29; with MRC5, 4.19. In addition, the selectivity ratio in data set [1] was 12.

As to `O=C1C(Cl)=C(Cl)C2(CO2)C(Cl)=C1Cl`, the values for the pIC50 with Plasmodium falciparum and in the data set on MRC5 were 5.40 and 3.43, respectively. The selectivity ratio in data set [1] was determined as 93.

For the compound `N#CC1=C(C#N)C(=O)C(Cl)=C(Cl)C1=O`, the pIC50 in the data set with Plasmodium falciparum was below 4.30; with MRC5 it was below 4.00.

Regarding `NC1=CC(=O)c2ccccc2C1=O`, the pIC50 in the data set with Plasmodium falciparum is 5.29; with MRC5, 3.49. For the same compound, the selectivity ratio in data set [1] came to 63.

For the compound `CC1(C)CC2=C(O1)C(=O)c1ccccc1C2=O`, the figures for the pIC50 in the data set on Plasmodium falciparum and with MRC5 were below 4.30 and 4.25, respectively. Moreover, in data set [1], the selectivity ratio is below 1.1.

With `C=CCOC1=CC(=O)c2ccccc2C12CO2` (stereo not given), the pIC50 with Plasmodium falciparum is below 4.30; in the data set with MRC5, 4.58. Moreover, the selectivity ratio in data set [1] is below 0.53.

As to `O=C1C=C(Nc2ccccc2)C(=O)c2ccccc21`, the results for the pIC50 in the data set with Plasmodium falciparum and in the data set on MRC5 were 5.20 and below 4.00, respectively. Moreover, the selectivity ratio in data set [1] was above 15.

For `COC1=CC(=O)c2ccccc2C12CO2` (stereo not given), the pIC50 with Plasmodium falciparum was below 4.30; in the data set with MRC5 it was 3.94. For the same compound, the selectivity ratio in data set [1] was below 2.3.

For the compound `O=C1C(Cl)=C(Cl)C2(CO2)c2ccccc21` (stereo not given), the values for the pIC50 in the data set on Plasmodium falciparum and in the data set on MRC5 were 5.21 and 4.03, respectively. Also, in data set [1], the selectivity ratio was found to be 15.

With `COC1=CC(=O)c2ccccc2C1=O` [2-Methoxy-1,4-naphthoquinone], the pIC50 in the data set with Plasmodium falciparum is below 4.30; in the data set with MRC5, 5.28. Besides, the selectivity ratio in data set [1] was below 0.1.

Consider `CC1(C)CCC2=C(O1)C1(CO1)c1ccccc1C2=O` (stereo not given), for which the pIC50 in the data set with Plasmodium falciparum was 5.43; in the data set with MRC5, below 4.00. Also, the selectivity ratio in data set [1] was above 27.

`CC1(C)CCC2=C(O1)C(=O)c1ccccc1C2=O` [ALPHA-LAPACHONE]: the negative logarithm of the IC50 (pIC50) in the data set with Plasmodium falciparum was below 4.30; with MRC5, below 4.00.

In the case of `O=C1C(Cl)=C(Cl)C(=O)c2ccccc21` [Dichlon], the pIC50 with Plasmodium falciparum was 4.86; in the data set on MRC5 it was 4.01. Also, in data set [1], the selectivity ratio came to 7.2.

With `NC1=CC(=O)c2ccccc2C12CO2` (stereo not given), the pIC50 in the data set on Plasmodium falciparum was below 4.30; in the data set on MRC5 it was below 4.00.

Regarding `O=C1C(Cl)=C(Cl)C(=O)C(Cl)=C1Cl` [CHLORANIL], the pIC50 is 4.65 with Plasmodium falciparum and below 4.00 with MRC5. Also, the selectivity ratio in data set [1] was above 4.4.

In the case of `COc1c(Cl)c(Cl)c(OC)c(C#N)c1C#N`, the pIC50 in the data set on Plasmodium falciparum was below 4.30; with MRC5, below 4.00.

Take `CC1(C)CC2=C(O1)C1(CO1)c1ccccc1C2=O` (stereo not given): the figures for the pIC50 in the data set with Plasmodium falciparum and in the data set with MRC5 were below 4.30 and 4.25, respectively. Further, the selectivity ratio in data set [1] was below 1.1.

Turning to `O=C1C=C(Nc2ccccc2)C2(CO2)c2ccccc21` (stereo not given), the pIC50 in the data set with Plasmodium falciparum is below 4.30; in the data set on MRC5, 3.87. Further, the selectivity ratio in data set [1] is below 2.7.
